{"data": "Experimental data from different studies", "target": "Phosphatidylinositol 5-phosphate 4-kinase type-2 beta (PIP4K2B, Homo sapiens, UniProt P78356)", "One construct used (P78356 1-416)": "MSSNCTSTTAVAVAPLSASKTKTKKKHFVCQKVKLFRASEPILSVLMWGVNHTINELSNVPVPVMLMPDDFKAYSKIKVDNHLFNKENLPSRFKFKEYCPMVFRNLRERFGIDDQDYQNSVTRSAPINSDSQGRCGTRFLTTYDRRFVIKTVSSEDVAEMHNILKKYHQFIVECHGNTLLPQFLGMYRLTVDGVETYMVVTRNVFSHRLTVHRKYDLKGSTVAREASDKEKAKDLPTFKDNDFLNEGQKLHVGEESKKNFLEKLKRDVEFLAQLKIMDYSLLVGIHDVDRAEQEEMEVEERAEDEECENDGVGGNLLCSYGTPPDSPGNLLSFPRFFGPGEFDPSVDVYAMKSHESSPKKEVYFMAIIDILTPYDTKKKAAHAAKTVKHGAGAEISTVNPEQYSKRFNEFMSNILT"}
{"SMILES": "CCN1CCN(Cc2ccc(C(=O)Nc3ccc(C)c(Oc4ccc5c(c4)CC(=O)N5)c3)cc2C(F)(F)F)CC1", "read-out": "binding", "technique": "competition with immobilised ligand", "concentration": "1 µM", "remaining binding": "100%"}
{"SMILES": "CC(=O)c1c(NS(C)(=O)=O)c2cc(-c3ccc(Cl)cc3)c(-c3ccc(Cl)cc3Cl)nc2n(C)c1=O", "read-out": "cell-free assay", "technique": "competition with immobilised ligand", "concentration": "1 µM", "remaining binding": "65%"}
{"SMILES": "O=C(c1ccc(Nc2nccc(-c3cc4ccccc4s3)n2)cc1)N1CCC(N2CCCC2)CC1", "read-out": "binding", "technique": "competition with immobilised ligand", "concentration": "1 µM", "remaining binding": "11%"}
{"SMILES": "C[C@H](c1ccnc(Nc2nc3ccc(-c4cc(N(C)C)ncn4)cc3[nH]2)c1)N1CCN(C(=O)CC(F)(F)F)CC1", "read-out": "cell-free assay", "technique": "competition with immobilised ligand", "concentration": "0.1 µM", "remaining binding": "75%"}
{"SMILES": "c1cncc(-c2cccc(Nc3nccc(NC4CCCCC4)n3)c2)c1", "read-out": "binding", "technique": "competition with immobilised ligand", "concentration": "10 µM", "remaining binding": "27%"}
{"SMILES": "Cc1nc(N2CC[C@@H](O)C2)ncc1-c1cc(C(F)(F)F)cc2[nH]ncc12", "read-out": "cell-free assay", "technique": "competition with immobilised ligand", "concentration": "1 µM", "remaining binding": "100%"}
{"SMILES": "CN(C)c1nccc(-c2cnc3ncccn23)n1", "read-out": "binding", "concentration": "1 µM", "remaining binding": "100%"}
{"SMILES": "NS(=O)(=O)c1cc(NC(=O)Cc2ccccc2)ccc1Oc1cccc(Cl)c1", "read-out": "cell-free assay", "technique": "competition with immobilised ligand", "concentration": "1 µM", "remaining binding": "89%"}
{"SMILES": "N[C@@H]1CCN(c2nccc(-c3cnn4ncccc34)n2)C1", "read-out": "binding", "concentration": "1 µM", "remaining binding": "100%"}
{"SMILES": "CNCc1ccccc1-c1csc([C@H](C)Nc2nc(C)nc3cc(OC)c(OC)cc23)c1", "read-out": "cell-free assay", "technique": "competition with immobilised ligand", "concentration": "1 µM", "remaining binding": "100%"}
{"SMILES": "COc1ccnn2ncc(-c3ccnc(N(C)C)n3)c12", "read-out": "binding", "concentration": "1 µM", "remaining binding": "100%"}
{"SMILES": "O=C(NCCCN1CCOCC1)c1ccc(Nc2ncc(Cl)c(-c3ccc(Cl)s3)n2)cc1", "read-out": "binding", "technique": "competition with immobilised ligand", "concentration": "1 µM", "remaining binding": "4.2%"}
{"SMILES": "COc1cnc(Nc2cccc(S(N)(=O)=O)c2)nc1N1CCN(c2ccccc2)CC1", "read-out": "binding", "technique": "competition with immobilised ligand", "concentration": "1 µM", "remaining binding": "100%"}
{"SMILES": "O=C(NCC1CCOCC1)c1n[nH]cc1NC(=O)c1c(F)cccc1F", "read-out": "binding", "technique": "competition with immobilised ligand", "concentration": "1 µM", "remaining binding": "100%"}
{"SMILES": "C=CC(=O)N1CCC(C(=O)NCC(=O)N2CCN(c3nc(-c4cnc(N)nc4C(F)F)nc(N4CCOCC4)n3)CC2)CC1", "read-out": "binding", "technique": "competition with immobilised ligand", "concentration": "1 µM", "remaining binding": "99%"}
{"SMILES": "FC(F)(F)Oc1cccc(-c2cnc3ccc(-c4ccncc4)nn23)c1", "read-out": "cell-free assay", "technique": "competition with immobilised ligand", "concentration": "5 µM", "remaining binding": "100%"}
{"SMILES": "C[C@@H](c1ccc(-n2cnc3c(N)ncnc32)cc1)N1CCc2nn(C)c(Cc3ccccc3)c2C1=O", "read-out": "binding", "technique": "competition with immobilised ligand", "concentration": "0.1 µM", "remaining binding": "69%"}
{"SMILES": "CN(C)c1nccc(-c2cnn3ncccc23)n1", "read-out": "binding", "concentration": "1 µM", "remaining binding": "100%"}
{"SMILES": "C[C@@]1(Cc2ccc(C#N)cc2)C(=O)N(c2cc(Cl)cc(Cl)c2)c2ncc(C(=O)NC3(c4nc(C5CCC5)no4)CC3)n21", "read-out": "cell-free assay", "technique": "competition with immobilised ligand", "concentration": "1 µM", "remaining binding": "97%"}
{"SMILES": "COc1cc(Nc2nccc(-c3cnn4nc(OC)ccc34)n2)cc(C(F)(F)F)c1", "read-out": "binding", "technique": "competition with immobilised ligand", "concentration": "1 µM", "remaining binding": "50%"}
{"SMILES": "c1cnn2ncc(-c3ccnc(N4CCC45COC5)n3)c2c1", "read-out": "binding", "concentration": "1 µM", "remaining binding": "58%"}
{"SMILES": "O=C(NCCCN1CCOCC1)c1ccc(Nc2nccc(-c3cc4ccccc4s3)n2)cc1", "read-out": "binding", "technique": "competition with immobilised ligand", "concentration": "1 µM", "remaining binding": "11%"}
{"SMILES": "CC1CCCN1c1nccc(-c2cnn3ncccc23)n1 (stereo not drawn)", "read-out": "binding", "concentration": "1 µM", "remaining binding": "100%"}
{"SMILES": "Cc1c(NC(=O)c2cc(C(N)=O)nc3cc(F)ccc23)c(C(F)(F)F)nn1Cc1ccc(C(C)(C)C)cc1", "read-out": "cell-free assay", "technique": "competition with immobilised ligand", "concentration": "1 µM", "remaining binding": "91%"}
